Test results as given in ChEMBL document CHEMBL3596194, “Design, synthesis and biological evaluation of bivalent benzoxazolone and benzothiazolone ligands as potential anti-inflammatory/analgesic agents” (Bioorg Med Chem, 2015).
The source made the active and inactive calls. The calls are words filed in the database; no cut-off is given here.

Experiments:
[1] = test system: SK-OV-3; assay: Cytotoxicity against human SKOV3 cells up to 25 ug/ml after 48 hrs by neutral red assay relative to control; type: cell-based; settings: sk-ov-3, 48 h
In short: (§1)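 Cells grown in RPMI-1640 with 10% bovine calf serum and amikacin at 37 °C, 5% CO2. Seeded at 25,000 cells/well and grown 24 h, then exposed 48 h to samples diluted in serum-free medium. Viability by Neutral Red; % decrease vs vehicle; IC50 from dose curves. Triplicate runs, mean reported; doxorubicin as positive control.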

[2] = test system: BT-549; assay: Cytotoxicity against human BT549 cells up to 25 ug/ml after 48 hrs by neutral red assay relative to control; type: cell-based; settings: bt-549, 48 h; in short: as §1
[3] = test system: Vero; assay: Cytotoxicity against African green monkey Vero cells after 48 hrs by neutral red assay relative to control; type: cell-based; settings: chlorocebus sabaeus
In short: (§2)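 Cells grown in RPMI-1640 with 10% bovine calf serum and amikacin at 37°C, 5% CO₂. Seeded 25,000 cells/well, grown 24 h, then exposed to compounds diluted in serum-free medium for 48 h. Viability by Neutral Red uptake, % decrease versus vehicle control. IC50 from dose curves, triplicate means. Doxorubicin positive control.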

[4] = Antiinflammatory activity in human SW1353 cells assessed as inhibition of PMA-induced NF-kappaB activity incubated for 30 mins prior to PMA challenge measured after 8 hrs by luciferase reporter gene assay; type: cell-based
In short: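 SW1353 cells in DMEM/F12 with 10% FBS, electroporated with NF-κB luciferase plasmid (160 V, one 70-ms pulse), plated at 1.25 × 10⁵ cells/well. After 24 h, graded compound concentrations added 30 min before PMA 70 ng/mL, then 8 h incubation. Luciferase read-out, % inhibition versus vehicle, IC50 from dose curves. Sp-1 reporter served as nonspecific control.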

[5] = test system: KB; assay: Cytotoxicity against human KB cells up to 25 ug/ml after 48 hrs by neutral red assay relative to control; type: cell-based; in short: as §1
[6] = Cytotoxicity against pig LLC-PK11 cells up to 25 ug/ml after 48 hrs by neutral red assay relative to control; type: cell-based, Sus scrofa; settings: llc-pk11, 48 h; in short: as §1
[7] = test system: SK-MEL; assay: Cytotoxicity against human SK-MEL cells up to 25 ug/ml after 48 hrs by neutral red assay relative to control; type: cell-based; in short: as §1
[8] = test system: SK-MEL; assay: Cytotoxicity against human SK-MEL cells after 48 hrs by neutral red assay relative to control; type: cell-based; in short: as §2
[9] = test system: Vero; assay: Cytotoxicity against African green monkey Vero cells up to 25 ug/ml after 48 hrs by neutral red assay relative to control; type: cell-based; settings: chlorocebus sabaeus; in short: as §1
[10] = test system: BT-549; assay: Cytotoxicity against human BT549 cells after 48 hrs by neutral red assay relative to control; type: cell-based; settings: BT-549, 48 h; in short: as §2
[11] = test system: KB; assay: Cytotoxicity against human KB cells after 48 hrs by neutral red assay relative to control; type: cell-based; in short: as §2
[12] = test system: SW1353; assay: Antiinflammatory activity in human SW1353 cells assessed as inhibition of PMA-induced NF-kappaB activity up to 25 ug/ml incubated for 30 mins prior to PMA challenge measured after 8 hrs by luciferase reporter gene assay; type: cell-based
In short: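 SW1353 chondrosarcoma cells grown in DMEM/F12 with 10% FBS at 37 °C, 5% CO2. Cells electroporated with an NF-κB luciferase plasmid (50 μg/mL, 160 V, one 70-ms pulse) and plated at 1.25 × 10⁵ cells/well. After 24 h, compound was added 30 min before PMA (70 ng/mL), then 8 h incubation. Luciferase read-out as % inhibition vs vehicle; IC50 from dose curves. Sp-1 served as a counter-screen.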

[13] = Cytotoxicity against pig LLC-PK11 cells after 48 hrs by neutral red assay relative to control; type: cell-based; settings: Sus scrofa, LLC-PK11, 48 h; in short: as §2
[14] = test system: Rattus norvegicus; assay: Antiinflammatory activity in albino rat assessed as inhibition of carrageenan-induced paw edema at 30 mg/kg, ip administered 1 hr prior to carrageenan challenge measured 4 hrs after induction of inflammation relative to control; type: functional
In short: (§3)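 Adult albino rats of both sexes, 120–150 g, groups of five, pre-hydrated with 3 ml water orally. Compounds suspended in distilled water with few drops Tween 80, given ip 1 h before subplantar s.c. 1% carrageenan into right hind paw. Paw thickness measured by dial calipers, left paw as control. % inhibition = (1 – Lt/Lc) × 100 versus saline/Tween 80 group.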

[15] = test system: Rattus norvegicus; assay: Antiinflammatory activity in albino rat assessed as inhibition of carrageenan-induced paw edema at 30 mg/kg, ip administered 1 hr prior to carrageenan challenge measured 1 hr after induction of inflammation relative to control; type: functional; in short: as §3
[16] = test system: SK-OV-3; assay: Cytotoxicity against human SKOV3 cells after 48 hrs by neutral red assay relative to control; type: cell-based; settings: SK-OV-3, 48 h; in short: as §2
[17] = test system: Rattus norvegicus; assay: Antiinflammatory activity in albino rat assessed as inhibition of carrageenan-induced paw edema at 30 mg/kg, ip administered 1 hr prior to carrageenan challenge measured 3 hrs after induction of inflammation relative to control; type: functional; in short: as §3
[18] = test system: Rattus norvegicus; assay: Antiinflammatory activity in albino rat assessed as inhibition of carrageenan-induced paw edema at 30 mg/kg, ip administered 1 hr prior to carrageenan challenge measured 2 hrs after induction of inflammation relative to control; type: functional; in short: as §3
[19] = biological target: T1, Nitric oxide synthase, inducible (Mus musculus) (UniProt P29477); assay: Antiinflammatory activity in mouse RAW264.7 cells assessed as inhibition of LPS-induced iNOS activity up to 25 ug/ml incubated for 30 mins prior to LPS challenge measured after 24 hrs by Griess assay; type: cell-based
T1 sequence (whole entry): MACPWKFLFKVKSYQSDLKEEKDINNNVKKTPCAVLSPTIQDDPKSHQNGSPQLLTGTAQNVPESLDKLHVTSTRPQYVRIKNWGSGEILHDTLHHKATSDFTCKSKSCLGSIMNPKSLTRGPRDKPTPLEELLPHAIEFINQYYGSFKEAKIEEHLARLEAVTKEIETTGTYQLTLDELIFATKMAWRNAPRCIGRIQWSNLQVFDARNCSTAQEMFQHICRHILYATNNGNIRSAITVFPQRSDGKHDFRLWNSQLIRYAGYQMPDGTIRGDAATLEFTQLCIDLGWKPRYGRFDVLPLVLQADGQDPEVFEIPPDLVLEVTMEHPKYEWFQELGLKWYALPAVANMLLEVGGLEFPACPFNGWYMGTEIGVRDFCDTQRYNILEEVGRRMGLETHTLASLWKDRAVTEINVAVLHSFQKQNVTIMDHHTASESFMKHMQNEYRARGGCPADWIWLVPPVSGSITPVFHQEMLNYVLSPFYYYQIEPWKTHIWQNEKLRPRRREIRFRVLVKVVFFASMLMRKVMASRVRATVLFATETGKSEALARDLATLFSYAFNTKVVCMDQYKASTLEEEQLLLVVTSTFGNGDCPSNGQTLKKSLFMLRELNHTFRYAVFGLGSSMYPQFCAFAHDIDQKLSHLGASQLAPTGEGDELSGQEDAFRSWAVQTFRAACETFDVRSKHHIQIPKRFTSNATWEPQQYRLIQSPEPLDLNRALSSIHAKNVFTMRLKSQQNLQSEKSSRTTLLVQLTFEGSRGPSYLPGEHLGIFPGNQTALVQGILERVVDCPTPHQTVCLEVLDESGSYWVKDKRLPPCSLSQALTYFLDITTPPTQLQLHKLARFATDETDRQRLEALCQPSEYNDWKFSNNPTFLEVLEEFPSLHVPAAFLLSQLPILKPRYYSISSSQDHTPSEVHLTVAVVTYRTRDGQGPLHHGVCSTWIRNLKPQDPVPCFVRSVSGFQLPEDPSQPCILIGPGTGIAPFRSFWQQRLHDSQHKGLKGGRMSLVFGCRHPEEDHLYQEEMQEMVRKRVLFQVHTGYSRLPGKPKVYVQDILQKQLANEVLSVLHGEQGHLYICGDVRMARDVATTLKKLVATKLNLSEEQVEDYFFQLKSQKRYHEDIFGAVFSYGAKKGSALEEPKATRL
In short: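 RAW264.7 macrophages seeded at 50,000 cells/well and grown 24 h to ≥75% confluency. Compounds in serum-free medium added 30 min before LPS (5 μg/mL), then 24 h incubation. Nitrite in the supernatant measured with Griess reagent.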

| SMILES | Activity [1] | Activity [2] | IC50 [3] | IC50 [4] | Activity [5] | Activity [6] | Activity [7] | IC50 [8] | Activity [9] | IC50 [10] | IC50 [11] | inhibition [12] | IC50 [13] | inhibition in vivo at 30 mg/kg [14] | inhibition in vivo at 30 mg/kg [15] | IC50 [16] | inhibition in vivo at 30 mg/kg [17] | inhibition in vivo at 30 mg/kg [18] | inhibition [19] |
| --- | --- | --- | --- | --- | --- | --- | --- | --- | --- | --- | --- | --- | --- | --- | --- | --- | --- | --- | --- |
| O=c1oc2ccccc2n1CCCCCN1CCN(CCCCCn2c(=O)oc3ccccc32)CC1 | Non-toxic | Non-toxic | 19.4 µM | 3.43 µM | Non-toxic | Non-toxic | Non-toxic |  |  |  |  |  |  |  |  |  |  |  |  |
| O=c1sc2ccccc2n1CCCCCCN1CCN(CCCCn2c(=O)sc3ccccc32)CC1 | Non-toxic |  |  | 0.83 µM |  | Non-toxic |  | 14.5 µM | Non-toxic | 21.3 µM | 19.5 µM |  |  |  |  |  |  |  |  |
| O=c1sc2ccccc2n1CCCN1CCN(CCCn2c(=O)sc3ccccc32)CC1 | Non-toxic | Non-toxic |  |  | Non-toxic |  | Non-toxic |  | Non-toxic |  |  | inactive | 23.5 µM |  |  |  |  |  |  |
| O=c1sc2ccccc2n1CCCCCCN1CCN(CCCCCn2c(=O)sc3ccccc32)CC1 |  |  | 25 µM | 1.06 µM | Non-toxic | Non-toxic | Non-toxic |  |  | 19.6 µM |  |  |  | 34.9% | 33.9% | 25 µM | 34.7% | 41.1% |  |
| O=c1sc2ccccc2n1CCCCCN1CCN(CCCCCn2c(=O)sc3ccccc32)CC1 |  |  |  |  | Non-toxic | Non-toxic |  | 19.8 µM | Non-toxic | 19.3 µM |  |  |  |  |  | 25 µM |  |  |  |
| O=c1oc2ccccc2n1CCCCN1CCN(CCn2c(=O)oc3ccccc32)CC1 | Non-toxic | Non-toxic |  |  | Non-toxic | Non-toxic | Non-toxic |  | Non-toxic |  |  | inactive |  |  |  |  |  |  | inactive |
| O=c1sc2ccccc2n1CCCN1CCN(CCn2c(=O)sc3ccccc32)CC1 | Non-toxic | Non-toxic |  |  | Non-toxic |  | Non-toxic |  | Non-toxic |  |  | inactive | 24.1 µM |  |  |  |  |  | inactive |
| O=c1sc2ccccc2n1CCCCN1CCN(CCCn2c(=O)sc3ccccc32)CC1 | Non-toxic | Non-toxic |  | 1.71 µM | Non-toxic |  | Non-toxic |  | Non-toxic |  |  |  | 19.2 µM |  |  |  |  |  |  |
